# Measured values reported in ChEMBL document CHEMBL1208768, “Synthesis, selective anti-Helicobacter pylori activity, and cytotoxicity of novel N-substituted-2-oxo-2H-1-benzopyran-3-carboxamides” (Bioorg Med Chem Lett, 2010).
# Active and inactive are the calls of the source. No cut-off for these calls is given here.
# How the values were obtained:
# [1] = system: Pichia kudriavzevii; assay: Antifungal activity against Candida krusei after 24 hrs by broth microdilution method; type: functional
# Outline: (§1)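 Candida isolates from respiratory-tract specimens, tested by NCCLS broth microdilution in Sabouraud dextrose broth. Serial compound dilutions inoculated to 10³/mL, with fungus-only and medium-only controls. Incubated 24 h at 37 °C. MIC was the lowest concentration with complete visible growth inhibition.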
# [2] = system: Helicobacter pylori; assay: Antibacterial activity against metronidazole-resistant Helicobacter pylori isolate 1 after 72 hrs by agar dilution method; type: functional; details: isolate 1, 72 h
# Outline: (§2)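 H. pylori clinical isolates (ATCC 43504 control each session) stored at -80 °C and subcultured twice on Columbia agar with 10% horse serum and 0.25% yeast extract. Suspensions of 0.5 McFarland were spotted by Steer's replicator at about 5 × 10⁵ CFU/spot onto agar with twofold compound dilutions. Plates were incubated 72 h at 37 °C in 10% CO₂. MIC was the lowest concentration without visible growth.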
# [3] = system: Helicobacter pylori; assay: Antibacterial activity against metronidazole-resistant Helicobacter pylori isolate 18 after 72 hrs by agar dilution method; type: functional; details: isolate 18, 72 h; outline: as §2
# [4] = system: Proteus vulgaris; assay: Antibacterial activity against Proteus vulgaris after 18 to 22 hrs by broth microdilution method; type: functional
# Outline: (§3)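 Clinical respiratory-tract isolates from patients, subcultured for purity and identified conventionally. Broth microdilution per NCCLS in Mueller–Hinton II broth; each plate had growth controls (bacteria, no compound) and medium-only controls. Incubation 18–22 h at 35 °C. MIC taken as the lowest concentration giving complete growth inhibition by unaided eye.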
# [5] = system: Staphylococcus hominis; assay: Antibacterial activity against Staphylococcus hominis after 18 to 22 hrs by broth microdilution method; type: functional; outline: as §3
# [6] = system: AGS; assay: Antiinflammatory activity in human AGS cells assessed as inhibition of IL-8 production at 5 ug/mL after 24 hrs; type: functional, cell-based
# Outline: (§4)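 AGS gastric adenocarcinoma cells were grown in F-12K with 10% FBS. They were seeded at 1 × 10⁵/mL for 24 h, preincubated 1 h with compound at 5 or 0.5 µg/mL, then exposed to H. pylori.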
# [7] = system: Citrobacter freundii; assay: Antibacterial activity against Citrobacter freundii after 18 to 22 hrs by broth microdilution method; type: functional; outline: as §3
# [8] = system: Escherichia coli; assay: Antibacterial activity against Escherichia coli after 18 to 22 hrs by broth microdilution method; type: functional; outline: as §3
# [9] = system: Helicobacter pylori; assay: Antibacterial activity against Helicobacter pylori ATCC 43504 clinical isolates after 72 hrs by agar dilution method; type: functional; details: ATCC 43504, 72 h
# Outline: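 Agar dilution per NCCLS. Twenty clinical strains from duodenal ulcer or gastritis patients, with ATCC 43504 as control in each session, were subcultured twice on Columbia agar plus 10% horse serum and 0.25% yeast extract (72 h, 37 °C, 10% CO₂). Inoculum of 0.5 McFarland in Wilkins Chalgren broth, about 5 × 10⁵ CFU/spot by Steer's replicator. Plates held twofold compound dilutions down to 0.0039 µg/mL and were incubated 72 h at 37 °C, 10% CO₂. MIC was the lowest concentration inhibiting visible growth.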
# [10] = system: Enterococcus faecalis; assay: Antibacterial activity against Streptococcus faecalis after 18 to 22 hrs by broth microdilution method; type: functional; outline: as §3
# [11] = system: AGS; assay: Antiinflammatory activity in human AGS cells assessed as inhibition of IL-8 production at 0.5 ug/mL after 24 hrs; type: functional, cell-based; outline: as §4
# [12] = system: Enterobacter; assay: Antibacterial activity against Enterobacter after 18 to 22 hrs by broth microdilution method; type: functional; outline: as §3
# [13] = system: Helicobacter pylori; assay: Antibacterial activity against metronidazole-resistant Helicobacter pylori NCTC 11637 after 72 hrs by agar dilution method; type: functional; details: NCTC 11637, 72 h; outline: as §2
# [14] = system: Helicobacter pylori; assay: Antibacterial activity against metronidazole-resistant Helicobacter pylori isolate 20 after 72 hrs by agar dilution method; type: functional; details: isolate 20, 72 h; outline: as §2
# [15] = system: [Candida] sake; assay: Antifungal activity against Candida sake after 24 hrs by broth microdilution method; type: functional; details: Fermentozyma sake; outline: as §1
# [16] = system: Helicobacter pylori; assay: Antibacterial activity against metronidazole-resistant Helicobacter pylori isolate 8 after 72 hrs by agar dilution method; type: functional; details: isolate 8, 72 h; outline: as §2
# [17] = system: Staphylococcus epidermidis; assay: Antibacterial activity against Staphylococcus epidermidis after 18 to 22 hrs by broth microdilution method; type: functional; outline: as §3
# [18] = system: Staphylococcus haemolyticus; assay: Antibacterial activity against Staphylococcus haemolyticus after 18 to 22 hrs by broth microdilution method; type: functional; outline: as §3
# [19] = system: Staphylococcus aureus; assay: Antibacterial activity against Staphylococcus aureus after 18 to 22 hrs by broth microdilution method; type: functional; outline: as §3
# [20] = system: Klebsiella oxytoca; assay: Antibacterial activity against Klebsiella oxytoca after 18 to 22 hrs by broth microdilution method; type: functional; outline: as §3
# [21] = system: Klebsiella aerogenes; assay: Antibacterial activity against Enterobacter aerogenes after 18 to 22 hrs by broth microdilution method; type: functional; outline: as §3
# [22] = system: Candida albicans; assay: Antifungal activity against Candida albicans after 24 hrs by broth microdilution method; type: functional; outline: as §1
# [23] = system: Klebsiella pneumoniae; assay: Antibacterial activity against Klebsiella pneumoniae after 18 to 22 hrs by broth microdilution method; type: functional; outline: as §3
Compound,MIC [1] [µg/mL],MIC [2] [µg/mL],MIC [3] [µg/mL],MIC [4] [µg/mL],MIC [5] [µg/mL],inhibition [6],MIC [7] [µg/mL],MIC [8] [µg/mL],MIC50 [9] [µg/mL],MIC90 [9] [µg/mL],MIC [10] [µg/mL],inhibition [11],MIC [12] [µg/mL],MIC [13] [µg/mL],MIC [14] [µg/mL],MIC [15] [µg/mL],MIC [16] [µg/mL],MIC [17] [µg/mL],MIC [18] [µg/mL],MIC [19] [µg/mL],also measured
CCOC(=O)c1ccc(NC(=O)c2cc3cccc(O)c3oc2=O)cc1,> 128,> 128,> 128,> 128,> 128,inactive,> 128,> 128,> 128,> 128,> 128,inactive,> 128,> 128,> 128,> 128,> 128,> 128,> 128,> 128,MIC [20]: > 128 µg/mL; MIC [21]: > 128 µg/mL; MIC [22]: > 128 µg/mL; MIC [23]: > 128 µg/mL
O=C(O)c1ccc(NC(=O)c2cc3cc(Br)cc(Br)c3oc2=O)cc1,> 128,16,16,> 128,> 128,inactive,> 128,> 128,16,16,> 128,inactive,> 128,16,16,> 128,16,> 128,> 128,> 128,MIC [20]: > 128 µg/mL; MIC [21]: > 128 µg/mL; MIC [22]: > 128 µg/mL; MIC [23]: > 128 µg/mL
O=C(O)c1ccc(NC(=O)c2cc3cc([N+](=O)[O-])ccc3oc2=O)cc1,> 128,128,128,> 128,> 128,inactive,> 128,> 128,128,128,> 128,inactive,> 128,128,64,> 128,64,> 128,> 128,> 128,MIC [20]: > 128 µg/mL; MIC [21]: > 128 µg/mL; MIC [22]: > 128 µg/mL; MIC [23]: > 128 µg/mL
CCOC(=O)N1CCC(NC(=O)c2cc3cc(Br)ccc3oc2=O)CC1,> 128,32,32,> 128,> 128,inactive,> 128,> 128,64,64,> 128,inactive,> 128,64,32,> 128,64,> 128,> 128,> 128,MIC [20]: > 128 µg/mL; MIC [21]: > 128 µg/mL; MIC [22]: > 128 µg/mL; MIC [23]: > 128 µg/mL
O=C(O)c1ccc(NC(=O)c2cc3cc(O)ccc3oc2=O)cc1,> 128,4,16,> 128,> 128,inactive,> 128,> 128,16,> 128,> 128,inactive,> 128,16,4,> 128,16,> 128,> 128,> 128,MIC [20]: > 128 µg/mL; MIC [21]: > 128 µg/mL; MIC [22]: > 128 µg/mL; MIC [23]: > 128 µg/mL
CCOC(=O)N1CCC(NC(=O)c2cc3ccccc3oc2=O)CC1,> 128,128,128,> 128,> 128,inactive,> 128,> 128,> 128,> 128,> 128,inactive,> 128,> 128,> 128,> 128,> 128,> 128,> 128,> 128,MIC [20]: > 128 µg/mL; MIC [21]: > 128 µg/mL; MIC [22]: > 128 µg/mL; MIC [23]: > 128 µg/mL
O=C(O)c1ccc(NC(=O)c2cc3cccc(O)c3oc2=O)cc1,> 128,> 128,> 128,> 128,> 128,inactive,> 128,> 128,> 128,> 128,> 128,inactive,> 128,4,> 128,> 128,> 128,> 128,> 128,> 128,MIC [20]: > 128 µg/mL; MIC [21]: > 128 µg/mL; MIC [22]: > 128 µg/mL; MIC [23]: > 128 µg/mL
Cc1ncc([N+](=O)[O-])n1CCO [METRONIDAZOLE],,64,128,,,,,,2,128,,,,128,128,,64,,,,
